Measurements as given in ChEMBL document CHEMBL5329148, “Visible and NIR light photoactivatable o-hydroxycinnamate system for efficient drug release with fluorescence monitoring” (RSC Med Chem, 2023).
pIC50: −log10 of the molar value.

Assays:
[1] = tested on: MCF7; test: Photocytotoxicity in human MCF7 cells assessed as reduction in cell viability preincubated for 1 hr followed by visible light irradiation for 30 mins and measured after 72 hrs by MTT assay; assay type: functional, cell-based; conditions: MCF7, light or radiation study
Method in brief: (§1)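 A549 or MCF7 cells (9000/well, grown 24 h) were given compound in medium with ≤1% DMSO for 1 h at 37 °C in the dark, washed twice and placed in PBS. They were irradiated with 400–700 nm light (11 mW) for 10, 20 or 30 min, then incubated 72 h in the dark. Viability was read by MTT (2 h, 37 °C), with formazan in DMSO at 570 nm. Unirradiated wells served as dark control.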

[2] = Dark toxicity in human MCF7 cells assessed as reduction in cell viability incubated for 72 hrs by MTT assay; assay type: cell-based
Method in brief: (§2)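 Cells seeded at 9000/well in DMEM with 10% FBS, grown 24 h at 37 °C in 5% CO2. Compound in medium with ≤1% DMSO for 1 h at 37 °C in the dark, washed twice with PBS, kept unirradiated, then incubated 72 h in the dark. MTT (5 mg mL-1 stock) added for 2 h at 37 °C, formazan dissolved in DMSO, absorbance read at 570 nm.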

[3] = tested on: A549; test: Photocytotoxicity in human A549 cells assessed as reduction in cell viability preincubated for 1 hr followed by two-photon NIR light irradiation for 10 mins and measured after 72 hrs by MTT assay; conditions: A549, light or radiation study
[4] = tested on: A549; test: Photocytotoxicity in human A549 cells assessed as reduction in cell viability preincubated for 1 hr followed by visible light irradiation for 30 mins and measured after 72 hrs by MTT assay; assay type: functional, cell-based; conditions: for pIC50: A549, light or radiation study; method in brief: as §1
[5] = (§3) Dark toxicity in human A549 cells assessed as reduction in cell viability incubated for 72 hrs by MTT assay; assay type: cell-based; conditions: A549 cells; method in brief: as §2
[6] = tested on: A549; test: Dark toxicity in human A549 cells assessed as reduction in cell viability upto 20 uM incubated for 72 hrs by MTT assay; assay type: cell-based; conditions: a549, 72 h; method in brief: as §2
[7] = tested on: A549; test: Induction of mitochondrial membrane depolarization in human A549 cells after 1 hr by JC-1 dye staining based FACS analysis (reference value: 5.3 +/- 1.1 %); assay type: functional
[8] = tested on: A549; test: Photocytotoxicity in human A549 cells assessed as reduction in cell viability at 10 uM preincubated for 1 hr followed by two-photon NIR light irradiation for 10 mins and measured after 72 hrs by MTT assay; assay type: functional; conditions: time 4390 min, 73.17 h
Method in brief: (§4)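 A549 cells (9000/well) were treated with compound for 1 h at 37 °C in the dark, then moved to PBS. They were irradiated with a two-photon femtosecond laser (800 nm, 50 mW) for 0, 5, 10, 15 or 20 min, then incubated 72 h in the dark in medium. Viability was read by MTT over 2 h, with formazan in DMSO at 570 nm. Unirradiated wells served as dark control.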

[9] = Drug localization in human A549 cells mitochondria at 10 uM incubated for 1 hr prior to PBS washout followed by visible light irradiation for 10 mins by inverted fluorescence microscopy analysis; assay type: ADME; conditions: a549, 1 h
Method in brief: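 A549 cells were loaded with 10 µM compound in complete DMEM for 1 h at 37 °C, washed, and irradiated in PBS with 400–700 nm light (11 mW) for 10 min. Mito Red (100 nM, 15 min) was added before a PBS wash. Coumarin signal was imaged at ex/em 350/460 nm and Mito Red at 550/580 nm. Overlap was taken from a scatter plot as Pearson's correlation coefficient.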

[10] = Drug release in 1: 9 DMSO/PBS at pH 7 at 50 uM under visible light irradiation upto 20 mins by emission spectroscopy; assay type: ADME; conditions: buffer, pH 7, 20 min
Method in brief: (§5)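 Drug release was measured across pH 4–9. Solutions of 50 µM in 1:9 DMSO/buffer were irradiated with 400–700 nm light (11 mW) at 2 cm and 25 °C, in 2-min steps over 0–20 min. Release was taken from coumarin reporter emission (ex 385 nm, em 475 nm). A dark control received no light.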

[11] = Lipophilicity, logP of compound in n-Octanol/water; assay type: physicochemical
[12] = Drug release in 1: 9 DMSO/PBS at pH 4 at 50 uM under visible light irradiation upto 20 mins by emission spectroscopy; assay type: ADME; conditions: buffer, pH 4, 20 min; method in brief: as §5
[13] = Drug release in 1: 9 DMSO/PBS at pH 9 at 50 uM under visible light irradiation upto 20 mins by emission spectroscopy; assay type: ADME; conditions: buffer, pH 9, 20 min; method in brief: as §5
[14] = tested on: A549; test: Photocytotoxicity in human A549 cells assessed as reduction in cell viability at 10 uM preincubated for 1 hr followed by two-photon NIR light irradiation for 20 mins and measured after 72 hrs by MTT assay; assay type: functional; conditions: time 4400 min, 73.33 h; method in brief: as §4
[15] = tested on: A549; test: Photo-induced drug release in human A549 cells assessed as increase in blue fluorescence at 10 uM incubated for 1 hr prior to PBS washout followed by visible light irradiation and further incubated for 10 mins by fluorescence imaging analysis; assay type: ADME, cell-based; conditions: a549, 1 h, TDE = time-dependent effect
Method in brief: (§6)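 A549 cells (2 × 10^5/well, seeded a day before) received 10 µM compound for 1 h at 37 °C in the dark and were washed with cold PBS. They were irradiated with 400–700 nm light (11 mW) for 0, 2, 5, 10, 15, 20 or 30 min, then held 10 min. Blue-channel fluorescence was imaged and given as the mean of 30 cells, fitted to an exponential.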

[16] = tested on: A549; test: Photocytotoxicity in human A549 cells assessed as reduction in cell viability at 10 uM preincubated for 1 hr followed by two-photon NIR light irradiation for 5 mins and measured after 72 hrs by MTT assay; assay type: functional; conditions: time 4385 min, 73.08 h; method in brief: as §4
[17] = Drug uptake in human A549 cells at 10 uM incubated for 1 hr by FACS analysis; assay type: ADME, cell-based; conditions: a549, 1 h
Method in brief: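 A549 cells (1.5 × 10^5/well) were washed and given 10 µM compound in medium with 1% DMSO for 0, 0.5, 1 or 2 h at 37 °C. They were irradiated in PBS with visible light (400–700 nm, 11 mW) for 10 min, then trypsinized and resuspended in HBSS. Blue coumarin fluorescence was read by flow cytometry on about 10000 cells.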

[18] = tested on: A549; test: Photo-induced drug release in human A549 cells assessed as increase in blue fluorescence at 10 uM incubated for 1 hr prior to PBS washout followed by visible light irradiation for 2 mins and further incubated for 10 mins by fluorescence imaging analysis; assay type: ADME, cell-based; conditions: a549, 1 h; method in brief: as §6
[19] = tested on: A549; test: Induction of mitochondrial membrane depolarization in human A549 cells after 30 mins by JC-1 dye staining based FACS analysis (reference value: 5.3 +/- 1.1 %); assay type: functional; conditions: 0.5 h
[20] = tested on: A549; test: Photocytotoxicity in human A549 cells assessed as reduction in cell viability at 5 uM preincubated for 1 hr followed by visible light irradiation upto 30 mins and measured after 72 hrs by MTT assay; assay type: functional, cell-based; conditions: time 73.5 hrs, TDE = time-dependent effect; method in brief: as §1
[21] = tested on: A549; test: as §3; assay type: cell-based; conditions: a549, 72 h, time 72 hrs; method in brief: as §2

With `Nc1ccn([C@@H]2O[C@H](CO)[C@@H](O)C2(F)F)c(=O)n1` [GEMCITABINE] the pIC50 [1] was 5.87, the IC50 at 72 h [2] was 1460 nM and the pIC50 [3] was 6.10. It also gave a pIC50 [4] of 6.19 and an IC50 at 72 h [5] of 750 nM.

For `CCN(CC)c1ccc(/C=C/C(=O)OC[C@H]2O[C@@H](n3ccc(N)nc3=O)C(F)(F)[C@@H]2O)c(O)c1`, the Activity [6] was “Non-Toxic”, the Activity [7] was 82.3% and the Activity [8] was 47%. For the same compound, the Drug uptake [9] was “Active”, the pIC50 [1] was 5.26 and the pIC50 [3] was 4.90. The pIC50 [4] was 5.30, the Activity ([4]; time 73.5 hrs) was “Dose-Dependent Effect” and the Drug metabolism [10] was “Active”. For the same compound, the logP [11] was 2.1, the Drug metabolism [12] was “Active” and the Drug metabolism [13] was “Active”. For the same compound, the Activity [14] was 57%, the Drug metabolism [15] was “Tde” and the Activity [16] was 35%. For the same compound, the Drug uptake [17] was “Active”, the Drug metabolism [18] was “Metabolite_Detected” and the Activity [19] was 13.9%. The Activity [20] was “Tde” and the Activity [21] was “Non-Toxic”.
